Measured values of several laboratories.
Lines come from different studies, so protocols differ.
SLC6A2: Sodium-dependent noradrenaline transporter (SLC6A2, Homo sapiens, UniProt P23975)
CECR2: Chromatin remodeling regulator CECR2 (CECR2, Homo sapiens, UniProt Q9BXF3)

Fc1ccc(C(c2ccc(F)cc2)c2nnnn2CCCCN2CCN(Cc3ccccc3)CC2)cc1 gave an inhibition of 95% (SLC6A2; transporter uptake, inhibitor; HEK293; 1 µM).
Cc1ccc(C(=O)Nc2ccc(CN3CCN(C)CC3)c(C(F)(F)F)c2)cc1C#Cc1cnc2cccnn12 gave a remaining signal of 84% (Peripheral plasma membrane protein CASK (CASK, Homo sapiens, UniProt O14936); cell-free assay; 23.5 nM).
With Nc1ncnc2occ(-c3ccc(NC(=O)Nc4cc(C(F)(F)F)ccc4F)cc3)c12 the remaining signal was 17% (Serine/threonine-protein kinase WNK4 (WNK4, Homo sapiens, UniProt Q96J92); cell-free assay, inhibitor; 20 µM).
For CCCOc1ccc(OC)c(F)c1C(=O)c1ccc(C(=O)N[C@@H]2CNC[C@H]2NC(=O)c2ccc3[nH]ncc3c2)cc1, the remaining activity was 4% (cAMP-dependent protein kinase catalytic subunit PRKX (PRKX, Homo sapiens, UniProt P51817); enzyme activity, inhibitor; 0.75 µM).
Cc1cnc(Nc2ccc(OCCN3CCCC3)cc2)nc1Nc1cccc(S(=O)(=O)NC(C)(C)C)c1 has a ΔTm of 0.12 °C (CECR2; thermal stability, DSF; 10 µM).
With CNC(=O)c1cc(Oc2ccc(NC(=O)Nc3ccc(Cl)c(C(F)(F)F)c3)cc2)ccn1 the inhibition was -8% (Serine/threonine-protein kinase Chk2 (CHEK2, Homo sapiens, UniProt O96017, R145W); enzyme activity, inhibitor; 0.3 µM).
For CC(=O)N[C@H]1CSSC[C@@H](C(=O)N[C@H](Cc2c[nH]c3ccccc23)C(N)=O)NC(=O)[C@H](Cc2ccccc2)NC(=O)[C@H](CCCNC(=N)N)NC1=O, the Emax was 0% (Melanocortin receptor 4 (MC4R, Homo sapiens, UniProt P32245); cAMP, agonist; HEK293; 3 min).
For c1ccc(CCCC2CCN(CCCn3nnnc3C(c3ccccc3)c3ccccc3)CC2)cc1, the inhibition was 84.9% (SLC6A2; transporter uptake, inhibitor; HEK293; 1 µM).
With CC(C)(C)c1nc2c(s1)c1nc(N)ncc1c1ccc(NS(=O)(=O)c3c(F)cccc3F)c(F)c12 the remaining activity was 89% (Mitotic checkpoint serine/threonine-protein kinase BUB1 beta (BUB1B, Homo sapiens, UniProt O60566); enzyme activity, inhibitor, radiometric; 1 µM).
With Cc1cc2c(cc1N1C(=O)c3cccc4c(Cl)ccc(c34)C1=O)n(C)c(=O)n2C the ΔTm was 3.5 °C (CECR2; thermal stability, DSF; 10 µM).
For Clc1ccc(C(c2ccc(Cl)cc2)c2nnnn2CCCCN2CCC(Cc3ccc(Cl)c(Cl)c3)CC2)cc1, the inhibition was 41.1% (SLC6A2; transporter uptake, inhibitor; HEK293; 1 µM).
For CC(C)CCC[C@@H](C)[C@H]1CC[C@H]2[C@@H]3[C@H](O)CC4=CC(=O)CC[C@]4(C)[C@H]3CC[C@]12C, the Km was 0.505 µM (7-alpha-hydroxycholest-4-en-3-one 12-alpha-hydroxylase (Homo sapiens, UniProt Q9UNU6); enzyme activity, substrate).
